Screens deposited in PubChem by Johns Hopkins Ion Channel Center.
Compounds with a hit are over-represented: about 3.5% of the library has one in this group of screens.
RGS4 act: RGS4 potentiation or activation | HEK293 M3R/inducible RGS4, carbachol calcium flux Fluo4; active compounds read low | B-score at 10 µM | 0.92% of 310,000 active;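 active = B-score of the integrated calcium signal more than 4 SD below the library mean, with starting fluorescence not abnormally high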;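 note: negative B-score means reduced calcium response which marks RGS4 activation or potentiation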
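Test system: HEK293 cells with stable M3R and inducible RGS4; also added: carbachol at ECmax as muscarinic agonist stimulus; schedule: dye loading 30 min 37 °C, buffer rest 30 min RT; technique: kinetic calcium fluorescence imaging with Fluo4-AM dye, 2 µM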
MrgX1 agonist: activates human MrgX1 receptor signaling. Q96LB2. MrgX1-HEK293 cells, Fluo-4 calcium fluorescence, agonist mode; active compounds read high. B-score at 10 µM. 0.44% of 310,000 active;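 active = calcium response B-score plate-corrected fluorescence ratio at least 3 library SD, with starting fluorescence B-score inside 5 SD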
Target sequence (Q96LB2 whole entry, looked up): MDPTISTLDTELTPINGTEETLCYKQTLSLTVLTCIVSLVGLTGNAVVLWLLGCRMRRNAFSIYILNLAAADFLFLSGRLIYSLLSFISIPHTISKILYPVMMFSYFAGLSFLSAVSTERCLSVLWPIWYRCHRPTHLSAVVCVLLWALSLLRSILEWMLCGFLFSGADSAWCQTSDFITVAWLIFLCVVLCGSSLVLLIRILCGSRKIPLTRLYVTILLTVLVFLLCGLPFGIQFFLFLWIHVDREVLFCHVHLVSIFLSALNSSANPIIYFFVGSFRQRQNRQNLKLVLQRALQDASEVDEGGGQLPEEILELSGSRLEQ
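Test system: HEK293 cells stably expressing human MrgX1 receptor; amount: 15,000 cells per well; doses: compound delivered in addition one of three; times: overnight plating before 1 h dye loading; detection: Fluo-4 NW calcium-flux fluorescence, kinetic read; read-out basis: B-scored fluorescence response ratio; controls: positive and negative controls per plate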
MrgX1 antagonist: antagonists of human MrgX1 receptor; MRGX1-HEK293 calcium flux, Fluo-4, BAM8-22 antagonism; active compounds read low; B-score at 10 µM; 1.3% of 310,000 active; AID 588676;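 active = calcium-response B-score plate-corrected more than 3 library SD below zero, starting fluorescence within 5 deviations, no agonist response on first addition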;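 note: peak minus trough fluorescence over baseline after final BAM8-22 challenge near maximal dose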
MrgX1 allo act: human MrgX1 positive allosteric modulation, primary screen | Q96LB2 | MrgX1-HEK293, Fluo-4 calcium flux, FDSS; active compounds read high | B-score at 10 µM | 0.63% of 310,000 active | AID 588675;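 active = plate-corrected calcium response at least 3 library SD above typical, normal starting fluorescence, not activating the receptor alone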;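 note: compound read alongside a low EC10 to EC30 dose of BAM8-22 agonist; peak minus trough fluorescence over baseline measured at the second addition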
RGS4 inh: human RGS4 inhibition; B-score at 10 µM; 0.45% of 310,000 active; HEK293 M3R/RGS4 inducible, Fluo-4 calcium flux; active compounds read high; triggered by carbachol at its EC20; P49798;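 active = B-score, a plate-corrected calcium signal, over three deviations above library mean, with baseline fluorescence within five deviations of library mean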;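 note: RGS4 expression induced by doxycycline in cells with stable M3 receptor; B-score is computed from the integrated fluorescence ratio over baseline after carbachol; higher B-score means a larger calcium signal and so more RGS4 inhibition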
Target sequence (P49798 whole entry, looked up): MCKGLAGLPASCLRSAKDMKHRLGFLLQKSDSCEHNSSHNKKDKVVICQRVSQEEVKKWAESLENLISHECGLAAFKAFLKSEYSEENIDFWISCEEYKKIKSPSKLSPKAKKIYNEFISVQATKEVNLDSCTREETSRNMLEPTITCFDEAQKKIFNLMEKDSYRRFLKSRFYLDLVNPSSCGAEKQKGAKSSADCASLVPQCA
RGS4 inh valid: validation of RGS4 inhibitors. shares compounds with RGS4 inh. HEK293 M3R/RGS4, carbachol calcium Fluo-4 fluorescence; carbachol added at its EC20; 0 = buffer wells, 100 = carbachol control. calcium response, % at 10 µM. 65% of 1,700 active. AID 492999;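 active = duplicate-averaged calcium response above the buffer-only control mean plus 5 SD of those controls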;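 note: integrated fluorescence ratio F max minus min over baseline F0; higher response in RGS4-induced cells means RGS4 inhibition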
RGS4 uninduced: non-induced cell nonspecific activity of RGS4 inhibitors | activity (percent), % at 10 µM | HEK293 M3R non-induced, carbachol calcium Fluo-4; submaximal (EC20) carbachol stimulus; buffer wells 0%, carbachol control wells 100% | shares compounds with RGS4 inh | 20% of 1,900 active | AID 493000; call rule not given here;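 note: RGS4 induction absent so cells express M3R without RGS4; higher means more calcium signal and flags a non-specific hit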
RGS4 inh ctr2: second RGS4 inhibitor counter-screen in uninduced cells lacking carbachol; calcium response (agonist-mode artifact), % at 10 µM; HEK293 M3R/RGS4 non-induced, Fluo-4 calcium, no carbachol; normalised: buffer wells 0%, carbachol wells 100%; 22% of 1,900 active; shares compounds with RGS4 inh;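 active = duplicate-averaged calcium rise in uninduced cells above buffer wells' mean plus 5 SD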
* = called active by the depositor; i = inactive; / = no result shown.

SMILES | RGS4 act | MrgX1 agonist | MrgX1 antagonist | MrgX1 allo act | RGS4 inh | RGS4 inh valid | RGS4 uninduced | RGS4 inh ctr2
CCCOc1ccc(C(=O)CCNC(Cc2c[nH]c3ccccc23)C(=O)O)cc1 (stereo unspecified) | i | i | i | i | 6.7* | 10%* | 46%* | 27%*
Cc1sc2nc(CN(Cc3ccccc3)C(=O)NC3CCCCC3)[nH]c(=O)c2c1C | i | i | i | i | 5.1* | i | i | i
COCCCNC(=O)C1Cc2cc(S(=O)(=O)N3CCCC3)ccc2N1C(C)=O (stereo unspecified) | i | i | i | i | i | / | / | /
Cc1ccccc1Nc1sc(C(=O)Nc2cccc(Cl)c2)c(N)c1C(N)=O | i | / | / | / | 6.6* | 5.0%* | i | i
O=C1c2[nH]nc(-c3ccccc3O)c2C(c2ccccc2)N1Cc1ccco1 (stereo unspecified) | i | i | i | i | 12* | 6.0%* | i | i
COc1ccc(N2CCN(C(=O)C3CCN(S(=O)(=O)c4ccc5c(c4)oc(=O)n5C)CC3)CC2)cc1 | i | i | i | i | i | / | / | /
NC(=O)CC(NC(=O)Cc1ccc(Br)cc1)c1ccc(NC2CCCCCC2)c([N+](=O)[O-])c1 (stereo unspecified) | i | i | i | i | i | i | i | i
O=C(Nc1cc(C(F)(F)F)ccc1N1CCOCC1)c1n[nH]c(=O)c2ccccc12 | i | i | i | i | 7.5* | 24%* | i | i
N#CC1=C(N)Oc2c(O)cc3ccccc3c2C1c1ccsc1 (stereo unspecified) | i | i | i | i | 14* | 40%* | 33%* | i
O=C(COc1ccc2ccc(=O)oc2c1)Nc1c(Cl)cccc1C(F)(F)F | i | i | i | i | i | / | / | /
O=C(CSc1nc2ccccc2[nH]1)Nc1nc(-c2cccc(Br)c2)cs1 | i | i | i | i | 7.7* | 16%* | i | i
COc1cccc(CNC(=O)C2CCC(=O)N(C3CC3)C2)c1OC (stereo unspecified) | i | / | / | / | i | / | / | /
CC1=NN(c2ccc(C)cc2C)C(=O)C1C(c1cccc(O)c1)C1C(=O)N(c2ccc(C)cc2C)N=C1C (stereo unspecified) | i | i | i | i | 5.3* | 14%* | 50%* | i
CCOc1ccc(NC(=O)CCC(=O)c2ccc(OC)cc2)cc1 | i | i | i | i | i | / | / | /
O=C(OCc1ccc([N+](=O)[O-])cc1)c1ccc2ccccc2n1 | i | i | i | i | i | / | / | /
COc1ccc(C(=O)Cc2ccc3c(c2)OCO3)c(O)c1 | i | i | i | i | i | / | / | /
O=c1[nH]c(/C=C/c2ccccc2)c([N+](=O)[O-])c(=O)[nH]1 | i | i | i | i | 5.7* | 22%* | i | i
O=C(CN1C(=O)c2cccnc2Oc2ccc(Cl)cc21)N1CCOCC1 | i | i | i | i | i | / | / | /
Cc1ccc(S(=O)(=O)/N=C2\C=C(Nc3cccc(C(=O)O)c3)C(=O)c3ccccc32)cc1 | i | i | i | i | i | / | / | /
CC(NCC(O)COCCC12CC3CC(CC(C3)C1)C2)c1ccccc1 (stereo unspecified) | i | i | i | i | 4.7* | i | i | 24%*
O=C(Oc1ccccc1)c1cccnc1Oc1ccccc1 | i | i | i | i | 5* | i | i | i
Cc1ccc(C(=O)CC(SCC(=O)O)c2ccc([N+](=O)[O-])cc2)cc1 (stereo unspecified) | i | i | i | i | 6.3* | 11%* | 36%* | i
CCN(CC(=O)NC(C)C)Cc1nc2c(Br)cc(Br)cc2c(=O)[nH]1 | i | i | i | i | 5* | 25%* | i | 12%*
Cc1cccc(C)c1NC(=O)CCn1cnc2ccccc2c1=O | i | i | i | i | i | / | / | /
CC(C)C1Cc2ccccc2-c2[nH]c(=S)[nH]c(=O)c21 (stereo unspecified) | i | i | i | i | i | / | / | /
SMILES | RGS4 act | MrgX1 agonist | MrgX1 antagonist | MrgX1 allo act | RGS4 inh | RGS4 inh valid | RGS4 uninduced | RGS4 inh ctr2
CC(=O)/C(=N/Nc1cccc(C)c1)N1CCOCC1 | i | i | i | i | 18* | 10%* | 58%* | i
OCCNCCCCOc1ccc(OCc2ccccc2)cc1 | i | i | i | i | i | / | / | /
COc1ccc(C(=O)/C(=C/O)N=Nc2ccc(F)cc2)cc1 | i | i | i | i | 6.8* | 56%* | 128%* | i
Cc1nc(-c2cccc(NC(=O)c3cccs3)c2)cs1 | i | i | i | i | i | / | / | /
CCOC(=O)[C@@H]1[C@H]2COc3cc(OC)ccc3[C@@H]2N2C(=O)N(c3cccc(Cl)c3)C(=O)[C@]12C | i | i | i | i | i | i | i | i
Cc1cc(C)c(-c2csc(NC(=O)C3=COCCO3)n2)cc1C | i | i | i | i | i | / | i | i
NC(=O)c1cc2c(s1)-c1cc(Cl)ccc1SC2 | i | i | i | i | 5.9* | 18%* | i | i
CCNC(=S)N1CCC(n2cnc3ccccc32)CC1 | i | i | i | i | i | / | / | /
O=c1[nH]c2cc3c(cc2cc1CN(Cc1cccnc1)Cc1nnnn1Cc1ccco1)OCCO3 | i | i | i | i | i | i | i | i
CCOC(=O)c1ccc(N=c2sc(C(=O)OC)cc(=O)n2Cc2ccco2)cc1 | i | i | i | i | i | i | i | i
Cc1ccc(OCC(=O)N/N=C/c2cn(C)c3ccccc23)cc1 | i | i | i | i | i | / | i | i
Nn1c(Cc2cccc3ccccc23)nnc1SCCOc1ccc(F)cc1 | i | i | i | i | 6.5* | i | i | i
Cc1ccccc1-n1c(SCC(=O)N/N=C/c2sccc2C)nc2ccccc2c1=O | i | i | i | i | 5.5* | i | i | i
COc1ccc(/C=C(\C#N)C(=O)NCC(c2ccc(F)cc2)N2CCOCC2)cc1 (stereo unspecified) | i | i | i | i | i | / | / | /
COc1ccc(C(=O)/C=C/c2ccsc2)cc1CSCC(=O)O | i | i | i | i | 5* | 10%* | i | i
